Results as given in publication PMC3981972 (Molecular cancer therapeutics, 2014).

Tests used:
[1] = Plasma protein binding by rapid equilibrium dialysis; format: in vitro ADME; conditions: 10 μM in mouse serum, 37°C, 4 hours
In short: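 Probe equilibrated in mouse serum against PBS on a shaker. Both compartments then adjusted with plasma or PBS to a 50:50 PBS:plasma final matrix to even out fluorescence effects. Fluorescence read on a plate reader to give the bound fraction.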

HT1080 cells = assay: Live cell imaging of subcellular uptake and wash-out kinetics; format: cell-based
In short: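 HT1080 cells grown in DMEM with non-essential amino acids, 10% FBS and 1% penicillin-streptomycin, then imaged live in glass coverslip-bottom dishes on an inverted deconvolution microscope (40x objective, 37°C, 5% CO2). Prewarmed fluorescent probe was added to 1 μM, with images every second. Cells were then washed twice into drug-free medium. Nuclear and nucleolar regions of interest were fitted to uptake and clearance curves.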

[2] = test system: tumor blood vessels of HT-1080 xenografts; conditions: previous observations; cited from earlier work
[3] = Mouse plasma clearance of fluorescent probes after intravenous injection; format: in vivo; conditions: 75 nmol i.v., biexponential fit
In short: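 Nude mice (6–8 weeks) with HT-1080 tumours in dorsal skin window chambers, under 1–2% isoflurane. Vessels labelled with Angiosense-750 or Pacific Blue–dextran. 75 nmol probe in 1:1 dimethylacetamide:solutol plus PBS, sonicated, given by tail-vein catheter during time-lapse intravital imaging (scans every 10 s). Plasma signal taken from intravascular regions of interest and fitted to biexponential decay.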

Mouse plasma protein binding [1]: 99.23% (+/− 0.11%)
Cellular uptake half-life (HT1080 cells; HT1080 cells, 1 μM): 71 s
Mouse plasma clearance t1/2,alpha [3]: 5.16 min
Mouse plasma clearance t1/2,beta [3]: 85.7 min
C0 ([3]; read-out: Mouse plasma clearance C0): 7 µM
SMILES: Cc1cc(C)n2c1C=C1C=CC(CCC(=O)N3CCN(C(=O)c4cc(Cc5n[nH]c(=O)c6ccccc56)ccc4F)CC3)=[N+]1[B-]2(F)F [olaparib-BODIPY FL]
Washing time to remove non-specific ER staining (HT1080 cells; HT1080 cells after 1 μM incubation, washed with fresh media): Within five minutes
Vascular permeability in tumor vessels versus mouse ear vessels [2]: the same in tumor vessels and mouse ear vessels
